Measured values as given in article PMC4696769 (Biochemistry, 2015).
Values joined by “and” are separate entries in the source; they are usually repeats but may differ in a detail not shown here. Identical values can stand only once. Each block holds one molecule with its values, some of them ahead of it.

Columns and labels:
[1] = molecular target: T1, P133R AKR1D1 (Homo sapiens, UniProt P51857, P133R); test: Multiple turnover reactions, stopped-flow transient kinetics; format: biochemical; conditions: 10 mM potassium phosphate buffer, pH 7, 37 °C
[2] = molecular target: T2, WT AKR1D1 (Homo sapiens, UniProt P51857); test: Multiple turnover reactions, stopped-flow transient kinetics; format: biochemical; conditions: 10 mM potassium phosphate buffer, pH 7, 37 °C
Outline: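 Multiple-turnover reactions in stopped-flow. […] Both solutions in 10 mM KPi pH 7.0 with 4% acetonitrile at 37 °C. […] At least three traces averaged, fit to a linear or burst-plus-linear equation giving pseudo-first-order kburst and […] kss.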

[3] = molecular target: T1, P133R AKR1D1; test: Steady-state kinetic analysis of steroid reduction; conditions: for kcat: P133R
[4] = molecular target: T1, P133R AKR1D1; test: Steroid binding, quenching of energy transfer band of E·NADPH complex
[5] = molecular target: T2, WT AKR1D1; test: Steady-state kinetic analysis of steroid reduction; format: biochemical; conditions: for kcat: pH 7.0, 37 °C, 7.2 μM NADPH; for Ki: Ki (substrate inhibition; dissociation constant for substrate from the E-NADP+ complex)
[6] = molecular target: T2, WT AKR1D1; test: Steroid binding, quenching of energy transfer band of E·NADPH complex
[7] = molecular target: T1, P133R AKR1D1; test: Cofactor binding, quenching of intrinsic protein fluorescence; conditions: pH 7.0, 37 °C
[8] = molecular target: T2, WT AKR1D1; test: as above; conditions: pH 7.0, 37 °C
[9] = molecular target: T1, P133R AKR1D1; test: Ligand chase experiment of cofactor; format: binding
[10] = molecular target: T2, WT AKR1D1; test: Ligand chase experiment of cofactor; format: binding; conditions: pH 7.0, 37 °C
[11] = substrate: CC(C)CCC[C@@H](C)[C@H]1CC[C@H]2[C@@H]3[C@H](O)CC4=CC(=O)CC[C@]4(C)[C@H]3CC[C@]12C; test: purified protein, by the assay type; conditions: other: P133R, pH 7.0, 37.0 °C

T2 sequence (P51857 whole entry): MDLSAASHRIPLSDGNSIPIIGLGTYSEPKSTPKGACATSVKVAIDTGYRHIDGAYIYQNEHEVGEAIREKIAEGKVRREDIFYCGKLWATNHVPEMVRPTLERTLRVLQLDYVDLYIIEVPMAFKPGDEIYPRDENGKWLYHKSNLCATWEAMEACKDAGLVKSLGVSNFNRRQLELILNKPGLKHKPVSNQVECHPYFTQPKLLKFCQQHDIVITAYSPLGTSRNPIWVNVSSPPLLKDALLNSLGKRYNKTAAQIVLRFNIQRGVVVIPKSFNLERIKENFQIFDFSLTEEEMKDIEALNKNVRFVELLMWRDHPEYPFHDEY

Molecule: CC(C)CCC[C@@H](C)[C@H]1CC[C@H]2[C@@H]3[C@H](O)CC4=CC(=O)CC[C@]4(C)[C@H]3CC[C@]12C [7α-hydroxycholest-4-en-3-one]
kss [1]: 0.004 ± 0.001 s⁻¹
kss [2]: 0.010 ± 0.002 s⁻¹
Ki [3]: 51 ± 27 µM
kcat WT/P133R ([3]; 10 mM KPi): 10
kcat WT/P133R ([3]; 100 mM KPi): 6.7
kcat/Km WT/P133R (fold decrease in catalytic efficiency) ([3]; 100 mM KPi): 13 and 13.3
kcat ([3]; 10 mM KPi): 0.0017 ± 0.0001 s⁻¹
kcat ([3]; 100 mM KPi, apparent value, enzyme not saturated with NADPH): 0.0030 ± 0.0005 s⁻¹
Kd [4]: 13.6 ± 1.9 µM
kcat ([5]; 10 mM KPi): 0.017 ± 0.001 s⁻¹
kcat ([5]; 100 mM KPi): 0.020 ± 0.002 s⁻¹
Ki ([5]; 10 mM KPi): 55 ± 14 µM
Ki ([5]; 100 mM KPi): 46 ± 18 µM
Kd [6]: 2.2 ± 0.3 µM

Kd ([7]; 10 mM KPi): 28.4 ± 1.9 µM
Kd ([7]; 100 mM KPi): 34.5 ± 3.8 µM
Kd ([8]; 10 mM KPi): 24.8 ± 1.7 µM
Kd ([8]; 100 mM KPi): 34.8 ± 3.5 µM
Molecule: NC(=O)C1=CN([C@@H]2O[C@H](COP(=O)(O)OP(=O)(O)OC[C@H]3O[C@@H](n4cnc5c(N)ncnc54)[C@H](O)[C@@H]3O)[C@@H](O)[C@H]2O)C=CC1 [NADH]

Kd ([7]; 10 mM KPi): 0.08 ± 0.006 µM
Kd ([7]; 100 mM KPi): 27.1 ± 1.3 µM
koff (rate of NADP+ release) ([9]; 10 mM KPi): 8.9 ± 0.2 s⁻¹
koff (rate of NADP+ release) ([9]; 100 mM KPi, too fast for instrument (dead time ~1.8 ms)): >50 s⁻¹
Kd ([8]; 10 mM KPi): 0.0043 ± 0.0006 µM
Kd ([8]; 100 mM KPi): 0.237 ± 0.005 µM
koff (rate of NADP+ release) ([10]; 10 mM KPi): 0.164 ± 0.007 s⁻¹
koff (rate of NADP+ release) ([10]; 100 mM KPi): 0.28 s⁻¹ and 0.276 ± 0.008 s⁻¹
Molecule: NC(=O)c1ccc[n+]([C@@H]2O[C@H](COP(=O)([O-])OP(=O)(O)OC[C@H]3O[C@@H](n4cnc5c(N)ncnc54)[C@H](OP(=O)(O)O)[C@@H]3O)[C@@H](O)[C@H]2O)c1 [NADP^+]

kss [1]: 0.040 ± 0.001 s⁻¹
kss [2]: 0.048 ± 0.001 s⁻¹
reduction in Kd versus 7α-hydroxycholest-4-en-3-one ([6]; WT): 4 fold
Molecule: C[C@]12CCC(=O)C=C1CC[C@@H]1[C@@H]2C(=O)C[C@@]2(C)[C@H]1CC[C@]2(O)C(=O)CO [cortisone]

Kd [4]: 14.2 ± 1.3 µM
Kd [6]: 3.7 ± 0.2 µM
Molecule: CC(C)(C)NC(=O)[C@H]1CC[C@H]2[C@@H]3CC[C@H]4NC(=O)C=C[C@]4(C)[C@H]3CC[C@]12C [finasteride]

B1: P133R AKR1D1 (Homo sapiens; P133R) (protein)
chain: MDLSAASHRIPLSDGNSIPIIGLGTYSEPKSTPKGACATSVKVAIDTGYRHIDGAYIYQNEHEVGEAIREKIAEGKVRREDIFYCGKLWATNHVPEMVRPTLERTLRVLQLDYVDLYIIEVPMAFKPGDEIYRRDENGKWLYHKSNLCATWEAMEACKDAGLVKSLGVSNFNRRQLELILNKPGLKHKPVSNQVECHPYFTQPKLLKFCQQHDIVITAYSPLGTSRNPIWVNVSSPPLLKDALLNSLGKRYNKTAAQIVLRFNIQRGVVVIPKSFNLERIKENFQIFDFSLTEEEMKDIEALNKNVRFVELLMWRDHPEYPFHDEY
Km ([11]; 10 mM KPi): 2.4 ± 0.7 (WT/P133R 0.42) μM
Km ([11]; 100 mM KPi, apparent value): 1.0 ± 0.4 (WT/P133R 0.5) μM
